Drawing on ChEMBL document CHEMBL1914427, “Design, synthesis and biological evaluation of benzo[1.3.2]dithiazolium ylide 1,1-dioxide derivatives as potential dual cyclooxygenase-2/5-lipoxygenase inhibitors” (Bioorg Med Chem, 2011), this text covers inhibition in vivo for one compound.

The test has as its system Rattus norvegicus. The test can be described thus: Antiinflammatory activity in Wistar rat assessed as inhibition of carrageenan-induced paw edema at 150 mg/kg, po administered 1 hr before carrageenan challenge measured after 3 hrs relative to vehicle treated control. It is filed as functional. In a few lines:
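Male Wistar rats given aspirin orally at 150 mg/kg, 1 h before intraplantar carrageenan (0.1 mL of 1% suspension) into the right hind paw. Hind paw edema read by plethysmometer 3 h after carrageenan; reduction taken relative to vehicle group.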

The structures appear in SMILES notation.

As for `CC(=O)Oc1ccccc1C(=O)O` [ASPIRIN], the inhibition in vivo at 150 mg/kg was found to be 38%.

What is called inhibition in vivo is the percentage by which the read-out fell short of the control.
